Measurements from ChEMBL document CHEMBL1145747, “Potent inhibition of NTPase/helicase of the West Nile Virus by ring-expanded ("fat") nucleoside analogues” (J Med Chem, 2003).
≈ marks a conversion by molar mass, not a printed value.

Experiments:
West Nile virus [1] = test: Inhibitory activity determined against west nile virus (WNV) NTPase/helicase (NTPase/helicase Non structural protein 3) using DNA as substrate; type: functional
Method in brief: (§1)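 WNV NTPase/helicase (2 pmol), purified from culture medium of virus-infected Vero E6 cells, unwinding a partially hybridized 32P 5'-labelled duplex (26-mer release strand on 40-mer template; DNA or RNA per line, 4.7 pM nucleotide base). Conditions: ATP at Km (9.5 µM), 20 mM Tris/HCl pH 7.5, 2 mM MgCl2, 30 min at 30 °C. Released strand resolved on TBE-PAGE and its radioactivity counted. IC50 is 50% of compound-free unwinding; representative of three independent experiments.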

[2] = biological target: T1, ATP-dependent RNA helicase SUPV3L1, mitochondrial (Homo sapiens, UniProt Q8IYB8); test: Inhibitory activity determined against human Suv3 helicase using DNA as substrate
T1 sequence (Q8IYB8 whole entry): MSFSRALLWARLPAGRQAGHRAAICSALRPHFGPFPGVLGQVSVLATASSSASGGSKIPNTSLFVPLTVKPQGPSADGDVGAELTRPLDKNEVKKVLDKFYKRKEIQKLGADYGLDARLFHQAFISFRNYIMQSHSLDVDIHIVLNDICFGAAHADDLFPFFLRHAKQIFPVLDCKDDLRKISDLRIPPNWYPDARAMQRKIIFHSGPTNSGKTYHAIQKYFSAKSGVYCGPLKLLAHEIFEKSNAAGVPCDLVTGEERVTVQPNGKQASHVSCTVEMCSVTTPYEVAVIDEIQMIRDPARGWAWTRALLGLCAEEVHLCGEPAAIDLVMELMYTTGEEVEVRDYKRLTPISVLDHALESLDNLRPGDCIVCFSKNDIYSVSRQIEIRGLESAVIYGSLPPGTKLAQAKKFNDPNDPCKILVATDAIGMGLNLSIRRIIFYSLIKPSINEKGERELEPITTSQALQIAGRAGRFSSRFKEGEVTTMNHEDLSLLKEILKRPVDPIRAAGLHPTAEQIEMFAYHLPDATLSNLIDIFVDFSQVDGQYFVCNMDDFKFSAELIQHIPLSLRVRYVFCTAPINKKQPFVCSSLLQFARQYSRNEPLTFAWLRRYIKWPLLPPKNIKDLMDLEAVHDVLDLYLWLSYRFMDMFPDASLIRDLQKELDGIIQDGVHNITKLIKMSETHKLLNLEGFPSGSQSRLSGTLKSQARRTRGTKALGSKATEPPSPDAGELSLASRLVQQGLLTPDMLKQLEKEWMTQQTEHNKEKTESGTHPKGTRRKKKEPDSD
Method in brief: (§2)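 Human Suv3(Δ1-159), expressed in E. coli from pQE60, 0.2 pmol per assay. Substrate: partially hybridized 32P-labelled DNA or RNA duplex (per line), 4.7 pM nucleotide base. Run with ATP at its Km of 4.2 µM in Tris/HCl pH 7.5 with MgCl2, 30 min at 30 °C. Released strand separated by TBE-PAGE and quantified by 32P counting. IC50 is 50% of control unwinding; representative of three experiments.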

[3] = biological target: T1, ATP-dependent RNA helicase SUPV3L1, mitochondrial; test: Inhibitory activity against human Suv3 helicase using RNA as substrate; method in brief: as §2
West Nile virus [4] = test: Inhibitory activity against west nile virus (WNV) NTPase/helicase (NTPase/helicase Non structural protein 3) using RNA as substrate; type: functional; method in brief: as §1
West Nile virus [5] = test: Inhibitory activity against west nile virus (WNV) NTPase/helicase (NTPase/helicase Non structural protein 3) using DNA as substrate; type: functional; method in brief: as §1
West Nile virus [6] = test: Inhibitory activity determined against west nile virus (WNV) NTPase/helicase (NTPase/helicase Non structural protein 3) using RNA as substrate; type: functional; method in brief: as §1

Compound | IC50 (West Nile virus [1]) [µg/mL] | IC50 [2] [µM] | IC50 [3] [µM] | ED200 (West Nile virus [4]) [µg/mL] | ED200 (West Nile virus [5]) [µg/mL] | IC50 (West Nile virus [6]) [µg/mL]
CNc1nc(=O)c2c(ncn2C2O[C@H](CO)[C@@H](O)C2O)c(=O)[nH]1 (single isomer, unassigned) | > 300 | – | – | – | – | –
CCCCNc1nc(=O)c2c(ncn2C2O[C@H](CO)[C@@H](O)C2O)c(=O)[nH]1 (single isomer, unassigned) | > 300 | – | – | – | – | –
O=c1nc(NCCCc2ccccc2)[nH]c(=O)c2c1ncn2C1O[C@H](CO)[C@@H](O)C1O (single isomer, unassigned) | > 500 | – | – | – | – | –
CCCCCNc1nc(=O)c2c(ncn2C2O[C@H](CO)[C@@H](O)C2O)c(=O)[nH]1 (single isomer, unassigned) | > 300 | – | – | – | – | –
O=c1nc(Nc2ccccc2)[nH]c(=O)c2c1ncn2C1O[C@H](CO)[C@@H](O)C1O (single isomer, unassigned) | – | > 1290 | > 1290 | 100 | 300 | –
CCCCCCCCCCCCNc1nc(=O)c2c(ncn2Cc2ccc(OC)cc2)c(=O)[nH]1 | 5 (≈ 10.7 µM) | > 1070 | > 1070 | – | – | 1 (≈ 2.14 µM)
CN(C)c1nc(=O)c2c(ncn2C2O[C@H](CO)[C@@H](O)C2O)c(=O)[nH]1 (single isomer, unassigned) | > 300 | – | – | – | – | –
O=c1nc(NCCc2ccccc2)[nH]c(=O)c2c1ncn2C1O[C@H](CO)[C@@H](O)C1O (single isomer, unassigned) | > 500 | – | – | – | – | –
O=c1nc(NCCCCc2ccccc2)[nH]c(=O)c2c1ncn2C1O[C@H](CO)[C@@H](O)C1O (single isomer, unassigned) | > 500 | – | – | – | – | –
CCCCCCCCCCCCNc1nc(=O)c2c(ncn2[C@@H]2C[C@H](O)[C@@H](CO)O2)c(=O)[nH]1 | 3 (≈ 6.47 µM) | 539 | 324 | – | – | 100 (≈ 216 µM)
CCNc1nc(=O)c2c(ncn2C2O[C@H](CO)[C@@H](O)C2O)c(=O)[nH]1 (single isomer, unassigned) | > 300 | – | – | – | – | –
CCCCCCCCCCCCNc1nc(=O)c2ncn([C@@H]3O[C@H](CO)[C@@H](O)C3O)c2c(=O)[nH]1 (single isomer, unassigned) | 1 (≈ 2.09 µM) | > 1040 | 313 | – | – | 10 (≈ 20.9 µM)
CCCCCCCCCCCCCCNc1nc(=O)c2ncn([C@@H]3O[C@H](CO)[C@@H](O)C3O)c2c(=O)[nH]1 (single isomer, unassigned) | 3 (≈ 5.91 µM) | 591 | 59.1 | – | – | > 500
CCCCCCCCCCCCNc1nc(O)c2ncnc-2c(O)n1 | > 500 | > 1440 | > 1440 | – | – | > 500
CCCCCCCCCCCCCCCCCCNc1nc(=O)c2ncn([C@@H]3O[C@H](CO)[C@@H](O)C3O)c2c(=O)[nH]1 (single isomer, unassigned) | 5 (≈ 8.87 µM) | > 887 | 53.2 | – | – | 100 (≈ 177 µM)
CCCCCCCCCCCCCCCCNc1nc(=O)c2ncn([C@@H]3O[C@H](CO)[C@@H](O)C3O)c2c(=O)[nH]1 (single isomer, unassigned) | 250 (≈ 467 µM) | > 933 | 56 | – | – | 500 (≈ 933 µM)
CCCCCCCCCCCCNc1nc(=O)c2c(ncn2[C@H]2C[C@H](O)[C@@H](CO)O2)c(=O)[nH]1 | 3 (≈ 6.47 µM) | 6.47 | > 1080 | – | – | 1.5 (≈ 3.24 µM)
O=c1nc(NCc2ccccc2)[nH]c(=O)c2c1ncn2C1O[C@H](CO)[C@@H](O)C1O (single isomer, unassigned) | > 500 | – | – | – | – | –
CCCCCCNc1nc(=O)c2c(ncn2C2O[C@H](CO)[C@@H](O)C2O)c(=O)[nH]1 (single isomer, unassigned) | > 300 | – | – | – | – | –
CCCCCCCCNc1nc(=O)c2ncn([C@@H]3O[C@H](CO)[C@@H](O)C3O)c2c(=O)[nH]1 (single isomer, unassigned) | > 300 | – | – | – | – | –
CCCCCCCCCCNc1nc(=O)c2ncn([C@@H]3O[C@H](CO)[C@@H](O)C3O)c2c(=O)[nH]1 (single isomer, unassigned) | 30 (≈ 66.4 µM) | > 1110 | 1110 | – | – | 300 (≈ 664 µM)
CCCNc1nc(=O)c2c(ncn2C2O[C@H](CO)[C@@H](O)C2O)c(=O)[nH]1 (single isomer, unassigned) | > 300 | – | – | – | – | –
CCCCCCCNc1nc(=O)c2c(ncn2C2O[C@H](CO)[C@@H](O)C2O)c(=O)[nH]1 (single isomer, unassigned) | > 300 | – | – | – | – | –
